Results taken from ChEMBL document CHEMBL1806372, “Cytotoxic ring A-modified steroid analogues derived from Grundmann's ketone” (Eur J Med Chem, 2011).
The source made the active and inactive calls. No cut-off for these calls is given here.

What was measured:
Staphylococcus equorum = test: Antibacterial activity against Staphylococcus equorum assessed as zone of inhibition at 5 uL and 32 degC after 36 hrs at by disk diffusion method; assay type: functional
Outline: (§1)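 Disc diffusion on AC agar, each strain spread evenly over the medium; test compounds given as 1% (w/v) DMSO solutions. Plates covered and incubated 36 h at 32 °C, then the diameter of the zone of inhibited growth measured in mm. Tetracycline served as antibacterial reference.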

Escherichia coli = test: Antibacterial activity against Escherichia coli assessed as zone of inhibition at 5 uL and 32 degC after 36 hrs by disk diffusion method; assay type: functional; outline: as §1
HL-60 = test: Cytotoxicity against human HL60 cells after 24 hrs by MTT assay; assay type: functional, cell-based; conditions: HL-60, 24 h
Outline: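 HL-60 cells kept in RPMI 1640 with 10% FBS, no antibiotics, 37 °C, humidified 5% CO2. Cells (9 × 10^5 cells/mL) exposed to compound in 96-well plates for 24 h at 37 °C. MTT in PBS (5 mg/mL) added for 2 h, then DMSO, shaken 1 h and read photometrically. IC50 determined; cisplatin reference.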

Nakaseomyces glabratus = test: Antifungal activity against Candida glabrata assessed as zone of inhibition at 5 uL and 28 degC after 36 hrs by disk diffusion method; assay type: functional
Outline: (§2)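 Agar disc diffusion with the test compound applied as a 1% (w/v) DMSO solution. Yeasts were grown on AC agar and Aspergillus niger on potato dextrose broth agar, each strain spread evenly. Plates were covered and kept 36 h at 28 °C, and the inhibition zone diameter was read in mm. Clotrimazole served as reference.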

[1] = (§3) Antibacterial activity against Pseudomonas antimicrobica assessed as zone of inhibition at 5 uL and 32 degC after 36 hrs by disk diffusion method; assay type: functional, Burkholderia gladioli; outline: as §1
Aspergillus niger = test: Antifungal activity against Aspergillus niger assessed as zone of inhibition at 5 uL and 28 degC after 36 hrs by disk diffusion method; assay type: functional; outline: as §2
[2] = Antifungal activity against Hyphopichia burtonii assessed as zone of inhibition at 5 uL and 28 degC after 36 hrs by disk diffusion method; assay type: functional; outline: as §2
Streptococcus entericus = test: Antibacterial activity against Streptococcus entericus assessed as zone of inhibition at 5 uL and 32 degC after 36 hrs by disk diffusion method; assay type: functional; outline: as §1
Yarrowia lipolytica = test: Antifungal activity against Yarrowia lipolytica assessed as zone of inhibition at 5 uL and 28 degC after 36 hrs by disk diffusion method; assay type: functional; outline: as §2
Burkholderia gladioli = test: as §3; assay type: functional; outline: as §1

## CC(C)CCC[C@@H](C)[C@H]1CC[C@H]2C(C#CCCO)=CCC[C@]12C
Staphylococcus equorum
  diameter of the inhibition zone (DIZ): 6 mm
Escherichia coli
  diameter of the inhibition zone (DIZ): 10 mm
HL-60
  IC50: 38 µM
Nakaseomyces glabratus
  diameter of the inhibition zone (DIZ): 10 mm
[1]
  diameter of the inhibition zone (DIZ): 11 mm
Aspergillus niger
  diameter of the inhibition zone (DIZ): inactive
[2]
  inhibition zone (IZ): 11 mm
Streptococcus entericus
  diameter of the inhibition zone (DIZ): 14 mm
Yarrowia lipolytica
  diameter of the inhibition zone (DIZ): inactive

## CC(C)CCC[C@@H](C)[C@H]1CC[C@H]2C3=CC[C@@H]4C(=O)OC(=O)[C@@H]4[C@@H]3CC[C@]12C
Staphylococcus equorum
  diameter of the inhibition zone (DIZ): inactive
Escherichia coli
  diameter of the inhibition zone (DIZ): 7 mm
HL-60
  IC50: 30 µM
Nakaseomyces glabratus
  diameter of the inhibition zone (DIZ): 8 mm
[1]
  diameter of the inhibition zone (DIZ): 10 mm
Aspergillus niger
  diameter of the inhibition zone (DIZ): inactive
[2]
  inhibition zone (IZ): 10 mm
Streptococcus entericus
  diameter of the inhibition zone (DIZ): 12 mm
Yarrowia lipolytica
  diameter of the inhibition zone (DIZ): inactive

## CC(C)CCC[C@@H](C)[C@H]1CC[C@H]2C(CCCCO)CCC[C@]12C (mixture of isomers)
HL-60
  IC50: 13 µM

## CC(C)CCC[C@@H](C)[C@H]1CC[C@H]2C3=CCn4c(=O)c5ccccc5c(=O)n4[C@@H]3CC[C@]12C
Staphylococcus equorum
  diameter of the inhibition zone (DIZ): inactive
Escherichia coli
  diameter of the inhibition zone (DIZ): inactive
HL-60
  IC50: 17 µM
Nakaseomyces glabratus
  diameter of the inhibition zone (DIZ): 10 mm
[1]
  diameter of the inhibition zone (DIZ): 7 mm
Aspergillus niger
  diameter of the inhibition zone (DIZ): inactive
[2]
  inhibition zone (IZ): 7 mm
Streptococcus entericus
  diameter of the inhibition zone (DIZ): inactive
Yarrowia lipolytica
  diameter of the inhibition zone (DIZ): inactive

## CCN1C(=O)[C@H]2[C@H](CC=C3[C@H]2CC[C@]2(C)[C@@H]([C@H](C)CCCC(C)C)CC[C@@H]32)C1=O
Staphylococcus equorum
  diameter of the inhibition zone (DIZ): 8 mm
Escherichia coli
  diameter of the inhibition zone (DIZ): 7 mm
HL-60
  IC50: 13 µM
Nakaseomyces glabratus
  diameter of the inhibition zone (DIZ): 8 mm
[1]
  diameter of the inhibition zone (DIZ): 7 mm
Aspergillus niger
  diameter of the inhibition zone (DIZ): inactive
[2]
  inhibition zone (IZ): 7 mm
Streptococcus entericus
  diameter of the inhibition zone (DIZ): 11 mm
Yarrowia lipolytica
  diameter of the inhibition zone (DIZ): inactive

## CCCN1C(=O)[C@H]2[C@H](CC=C3[C@H]2CC[C@]2(C)[C@@H]([C@H](C)CCCC(C)C)CC[C@@H]32)C1=O
Staphylococcus equorum
  diameter of the inhibition zone (DIZ): inactive
Escherichia coli
  diameter of the inhibition zone (DIZ): 7 mm
HL-60
  IC50: 7 µM
Nakaseomyces glabratus
  diameter of the inhibition zone (DIZ): 6 mm
[1]
  diameter of the inhibition zone (DIZ): 7 mm
Aspergillus niger
  diameter of the inhibition zone (DIZ): inactive
[2]
  inhibition zone (IZ): 14 mm
Streptococcus entericus
  diameter of the inhibition zone (DIZ): 7 mm
Yarrowia lipolytica
  diameter of the inhibition zone (DIZ): 10 mm

## CN(C)[C@@H]1C(O)=C(C(N)=O)C(=O)[C@@]2(O)C(O)=C3C(=O)c4c(O)cccc4[C@@](C)(O)[C@H]3C[C@@H]12 [TETRACYCLINE]
Staphylococcus equorum
  diameter of the inhibition zone (DIZ): 30 mm
Escherichia coli
  diameter of the inhibition zone (DIZ): 30 mm
[1]
  diameter of the inhibition zone (DIZ): 25 mm
Streptococcus entericus
  diameter of the inhibition zone (DIZ): 22 mm

## CC(C)CCC[C@@H](C)[C@H]1CC[C@H]2C3=CCn4c(=O)n(C)c(=O)n4[C@@H]3CC[C@]12C
Staphylococcus equorum
  diameter of the inhibition zone (DIZ): 10 mm
Escherichia coli
  diameter of the inhibition zone (DIZ): inactive
HL-60
  IC50: 13 µM
Nakaseomyces glabratus
  diameter of the inhibition zone (DIZ): inactive
Burkholderia gladioli
  diameter of the inhibition zone (DIZ): inactive
Aspergillus niger
  diameter of the inhibition zone (DIZ): inactive
[2]
  diameter of the inhibition zone (DIZ): inactive
Streptococcus entericus
  diameter of the inhibition zone (DIZ): inactive
Yarrowia lipolytica
  diameter of the inhibition zone (DIZ): inactive

## CC(C)CCC[C@@H](C)[C@H]1CC[C@H]2C(/C=C/CN3C(=O)C=CC3=O)=CCC[C@]12C
Staphylococcus equorum
  diameter of the inhibition zone (DIZ): 11 mm
Escherichia coli
  diameter of the inhibition zone (DIZ): 9 mm
HL-60
  IC50: 32 µM
Nakaseomyces glabratus
  diameter of the inhibition zone (DIZ): 7 mm
[1]
  diameter of the inhibition zone (DIZ): 10 mm
Aspergillus niger
  diameter of the inhibition zone (DIZ): inactive
[2]
  inhibition zone (IZ): 8 mm
Streptococcus entericus
  diameter of the inhibition zone (DIZ): 15 mm
Yarrowia lipolytica
  diameter of the inhibition zone (DIZ): inactive

## CC(C)CCC[C@@H](C)[C@H]1CC[C@H]2C3=CC[C@@H]4C(=O)NC(=O)[C@@H]4[C@@H]3CC[C@]12C
Staphylococcus equorum
  diameter of the inhibition zone (DIZ): 14 mm
Escherichia coli
  diameter of the inhibition zone (DIZ): 24 mm
HL-60
  IC50: 16 µM
Nakaseomyces glabratus
  diameter of the inhibition zone (DIZ): 15 mm
[1]
  diameter of the inhibition zone (DIZ): 11 mm
Aspergillus niger
  diameter of the inhibition zone (DIZ): inactive
[2]
  diameter of the inhibition zone (DIZ): inactive
Streptococcus entericus
  diameter of the inhibition zone (DIZ): 15 mm
Yarrowia lipolytica
  diameter of the inhibition zone (DIZ): inactive

## CC(C)CCC[C@@H](C)[C@H]1CC[C@H]2C3=CC[C@@H]4C(=O)N(C)C(=O)[C@@H]4[C@@H]3CC[C@]12C
Staphylococcus equorum
  diameter of the inhibition zone (DIZ): inactive
Escherichia coli
  diameter of the inhibition zone (DIZ): 10 mm
HL-60
  IC50: 15 µM
Nakaseomyces glabratus
  diameter of the inhibition zone (DIZ): 10 mm
[1]
  diameter of the inhibition zone (DIZ): 7 mm
Aspergillus niger
  diameter of the inhibition zone (DIZ): inactive
[2]
  inhibition zone (IZ): 14 mm
Streptococcus entericus
  diameter of the inhibition zone (DIZ): 10 mm
Yarrowia lipolytica
  diameter of the inhibition zone (DIZ): inactive

## Clc1ccccc1C(c1ccccc1)(c1ccccc1)n1ccnc1 [CLOTRIMAZOLE]
Nakaseomyces glabratus
  diameter of the inhibition zone (DIZ): 18 mm
Aspergillus niger
  diameter of the inhibition zone (DIZ): 13 mm
[2]
  inhibition zone (IZ): 20 mm
Yarrowia lipolytica
  diameter of the inhibition zone (DIZ): 18 mm

## CC(C)CCC[C@@H](C)[C@H]1CC[C@H]2C(CCCCN3C(=O)C=CC3=O)CCC[C@]12C (mixture of isomers)
Staphylococcus equorum
  diameter of the inhibition zone (DIZ): 11 mm
Escherichia coli
  diameter of the inhibition zone (DIZ): 10 mm
HL-60
  IC50: 14 µM
Nakaseomyces glabratus
  diameter of the inhibition zone (DIZ): 8 mm
[1]
  diameter of the inhibition zone (DIZ): 9 mm
Aspergillus niger
  diameter of the inhibition zone (DIZ): inactive
[2]
  inhibition zone (IZ): 9 mm
Streptococcus entericus
  diameter of the inhibition zone (DIZ): 12 mm
Yarrowia lipolytica
  diameter of the inhibition zone (DIZ): inactive

## CC(C)=CCCC1=CCn2c(=O)ccc(=O)n2C1
Staphylococcus equorum
  diameter of the inhibition zone (DIZ): inactive
Escherichia coli
  diameter of the inhibition zone (DIZ): inactive
HL-60
  IC50: 41 µM
Nakaseomyces glabratus
  diameter of the inhibition zone (DIZ): inactive
Burkholderia gladioli
  diameter of the inhibition zone (DIZ): inactive
Aspergillus niger
  diameter of the inhibition zone (DIZ): inactive
[2]
  diameter of the inhibition zone (DIZ): inactive
Streptococcus entericus
  diameter of the inhibition zone (DIZ): inactive
Yarrowia lipolytica
  diameter of the inhibition zone (DIZ): inactive

## C=CC1=CCC[C@]2(C)[C@@H]([C@H](C)CCCC(C)C)CC[C@@H]12
Staphylococcus equorum
  diameter of the inhibition zone (DIZ): 10 mm
Escherichia coli
  diameter of the inhibition zone (DIZ): inactive
HL-60
  IC50: > 100 µM
Nakaseomyces glabratus
  diameter of the inhibition zone (DIZ): inactive
Burkholderia gladioli
  diameter of the inhibition zone (DIZ): inactive
Aspergillus niger
  diameter of the inhibition zone (DIZ): inactive
[2]
  diameter of the inhibition zone (DIZ): inactive
Streptococcus entericus
  diameter of the inhibition zone (DIZ): 9 mm
Yarrowia lipolytica
  diameter of the inhibition zone (DIZ): inactive

## CC(C)CCC[C@@H](C)[C@H]1CC[C@H]2C(C#CCCN3C(=O)C=CC3=O)=CCC[C@]12C
Staphylococcus equorum
  diameter of the inhibition zone (DIZ): 11 mm
Escherichia coli
  diameter of the inhibition zone (DIZ): 15 mm
HL-60
  IC50: 46 µM
Nakaseomyces glabratus
  diameter of the inhibition zone (DIZ): 10 mm
[1]
  diameter of the inhibition zone (DIZ): 13 mm
Aspergillus niger
  diameter of the inhibition zone (DIZ): inactive
[2]
  inhibition zone (IZ): 12 mm
Streptococcus entericus
  diameter of the inhibition zone (DIZ): 15 mm
Yarrowia lipolytica
  diameter of the inhibition zone (DIZ): inactive

## CC(C)CCC[C@@H](C)[C@H]1CC[C@H]2C(/C=C/CO)=CCC[C@]12C
Staphylococcus equorum
  diameter of the inhibition zone (DIZ): 12 mm
Escherichia coli
  diameter of the inhibition zone (DIZ): 10 mm
HL-60
  IC50: 32 µM
Nakaseomyces glabratus
  diameter of the inhibition zone (DIZ): 18 mm
[1]
  diameter of the inhibition zone (DIZ): 18 mm
Aspergillus niger
  diameter of the inhibition zone (DIZ): inactive
[2]
  inhibition zone (IZ): 22 mm
Streptococcus entericus
  diameter of the inhibition zone (DIZ): 14 mm
Yarrowia lipolytica
  diameter of the inhibition zone (DIZ): inactive
